Measured values from publication PMC4265276 (Journal of Veterinary Pharmacology and Therapeutics, 2014).

Legend:
Assay in all cases: Z'-Lyte kinase assay
Type in all cases: biochemical
Settings in all cases: two replicates
[1] = target: Vascular endothelial growth factor receptor 2 (VEGFR-2/FLK1) (Homo sapiens, UniProt P35968)
Method in brief: (§1)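 Outsourced commercial profiling of the test compound against a panel of 38 non-JAK kinases, all screened with Z'-Lyte technology at a single concentration. Assay conditions and data analysis were specific to each kinase and set by the service provider. Every test was run in duplicate, and percent inhibition is reported separately for each replicate.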

[2] = target: High affinity nerve growth factor receptor (TRK-A) (Homo sapiens, UniProt P04629)
High affinity nerve growth factor receptor (TRK-A), sequence (P04629 33-796): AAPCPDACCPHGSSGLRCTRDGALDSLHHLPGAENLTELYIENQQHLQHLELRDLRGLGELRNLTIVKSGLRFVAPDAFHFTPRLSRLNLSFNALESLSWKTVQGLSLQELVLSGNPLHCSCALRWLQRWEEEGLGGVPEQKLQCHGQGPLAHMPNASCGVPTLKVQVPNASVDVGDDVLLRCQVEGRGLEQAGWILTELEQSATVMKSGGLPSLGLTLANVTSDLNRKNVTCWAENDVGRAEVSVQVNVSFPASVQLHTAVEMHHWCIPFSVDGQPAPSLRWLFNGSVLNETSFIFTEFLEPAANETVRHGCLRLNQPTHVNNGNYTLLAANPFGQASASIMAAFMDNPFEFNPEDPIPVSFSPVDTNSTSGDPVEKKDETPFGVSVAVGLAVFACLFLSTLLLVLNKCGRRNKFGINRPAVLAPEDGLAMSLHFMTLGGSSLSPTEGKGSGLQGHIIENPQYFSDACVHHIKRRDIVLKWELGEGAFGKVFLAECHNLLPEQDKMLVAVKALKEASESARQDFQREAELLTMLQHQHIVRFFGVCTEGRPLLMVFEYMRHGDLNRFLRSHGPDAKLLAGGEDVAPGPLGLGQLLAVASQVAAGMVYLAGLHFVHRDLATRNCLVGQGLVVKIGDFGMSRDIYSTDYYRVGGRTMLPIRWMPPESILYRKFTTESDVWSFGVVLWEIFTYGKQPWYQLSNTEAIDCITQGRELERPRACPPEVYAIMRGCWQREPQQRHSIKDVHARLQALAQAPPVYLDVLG
Method in brief: as §1

p160ROCK protein kinase = p160ROCK protein kinase (Homo sapiens, UniProt Q13464)
p160ROCK protein kinase, sequence (Q13464 2-1354): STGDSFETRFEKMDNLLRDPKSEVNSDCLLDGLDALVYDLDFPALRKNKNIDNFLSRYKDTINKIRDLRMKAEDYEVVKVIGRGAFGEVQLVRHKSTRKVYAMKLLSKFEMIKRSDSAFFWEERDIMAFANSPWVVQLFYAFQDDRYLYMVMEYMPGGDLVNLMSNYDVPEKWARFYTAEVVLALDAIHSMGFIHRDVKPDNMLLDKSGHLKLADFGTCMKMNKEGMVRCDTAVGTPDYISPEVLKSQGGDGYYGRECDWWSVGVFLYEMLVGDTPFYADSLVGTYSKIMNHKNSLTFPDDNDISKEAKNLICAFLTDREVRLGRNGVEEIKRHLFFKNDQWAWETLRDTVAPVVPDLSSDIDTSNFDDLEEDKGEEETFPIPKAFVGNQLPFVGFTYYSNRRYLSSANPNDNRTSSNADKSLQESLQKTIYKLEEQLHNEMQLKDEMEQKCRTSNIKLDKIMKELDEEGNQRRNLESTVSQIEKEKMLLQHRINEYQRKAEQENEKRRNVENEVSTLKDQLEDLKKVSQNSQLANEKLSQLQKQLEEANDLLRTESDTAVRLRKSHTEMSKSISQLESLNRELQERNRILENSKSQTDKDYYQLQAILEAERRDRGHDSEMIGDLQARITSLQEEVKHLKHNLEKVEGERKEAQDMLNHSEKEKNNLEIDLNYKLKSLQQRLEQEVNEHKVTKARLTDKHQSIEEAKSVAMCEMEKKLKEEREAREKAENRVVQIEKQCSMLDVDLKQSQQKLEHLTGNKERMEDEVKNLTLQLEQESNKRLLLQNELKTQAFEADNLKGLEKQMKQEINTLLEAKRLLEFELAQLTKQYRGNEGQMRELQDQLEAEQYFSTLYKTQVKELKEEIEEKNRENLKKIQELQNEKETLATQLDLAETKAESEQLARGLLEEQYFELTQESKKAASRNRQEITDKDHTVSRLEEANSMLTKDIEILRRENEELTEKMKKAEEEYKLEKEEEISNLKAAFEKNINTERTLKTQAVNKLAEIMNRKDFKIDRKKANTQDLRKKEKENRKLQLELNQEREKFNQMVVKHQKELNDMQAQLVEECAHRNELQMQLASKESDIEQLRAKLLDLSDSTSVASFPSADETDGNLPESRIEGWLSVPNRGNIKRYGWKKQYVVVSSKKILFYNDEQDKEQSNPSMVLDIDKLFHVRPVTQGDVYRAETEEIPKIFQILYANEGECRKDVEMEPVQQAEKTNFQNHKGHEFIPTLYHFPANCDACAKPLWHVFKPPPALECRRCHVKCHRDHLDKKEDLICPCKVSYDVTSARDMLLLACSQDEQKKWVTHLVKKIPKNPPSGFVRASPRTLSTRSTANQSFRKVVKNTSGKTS
Method in brief: as §1

[3] = target: T1, Aurora-related kinase 1 (ARK1) (Homo sapiens, UniProt O14965)
T1 sequence (O14965 1-403): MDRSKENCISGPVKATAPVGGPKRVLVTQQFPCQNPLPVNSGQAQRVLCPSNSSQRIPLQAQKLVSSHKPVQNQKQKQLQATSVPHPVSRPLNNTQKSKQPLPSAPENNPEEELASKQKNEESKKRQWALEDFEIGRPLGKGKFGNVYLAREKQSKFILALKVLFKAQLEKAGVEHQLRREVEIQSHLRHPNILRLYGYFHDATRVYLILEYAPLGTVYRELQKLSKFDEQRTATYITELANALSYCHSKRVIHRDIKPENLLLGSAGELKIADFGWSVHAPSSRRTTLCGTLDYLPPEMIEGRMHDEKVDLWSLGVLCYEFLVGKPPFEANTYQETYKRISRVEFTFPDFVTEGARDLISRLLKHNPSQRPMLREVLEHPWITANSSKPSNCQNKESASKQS
Method in brief: as §1

[4] = target: Mitogen-activated protein kinase kinase kinase kinase 4 (MAP4K4/HGK) (Homo sapiens, UniProt O95819)
Mitogen-activated protein kinase kinase kinase kinase 4 (MAP4K4/HGK), sequence (O95819 2-1239): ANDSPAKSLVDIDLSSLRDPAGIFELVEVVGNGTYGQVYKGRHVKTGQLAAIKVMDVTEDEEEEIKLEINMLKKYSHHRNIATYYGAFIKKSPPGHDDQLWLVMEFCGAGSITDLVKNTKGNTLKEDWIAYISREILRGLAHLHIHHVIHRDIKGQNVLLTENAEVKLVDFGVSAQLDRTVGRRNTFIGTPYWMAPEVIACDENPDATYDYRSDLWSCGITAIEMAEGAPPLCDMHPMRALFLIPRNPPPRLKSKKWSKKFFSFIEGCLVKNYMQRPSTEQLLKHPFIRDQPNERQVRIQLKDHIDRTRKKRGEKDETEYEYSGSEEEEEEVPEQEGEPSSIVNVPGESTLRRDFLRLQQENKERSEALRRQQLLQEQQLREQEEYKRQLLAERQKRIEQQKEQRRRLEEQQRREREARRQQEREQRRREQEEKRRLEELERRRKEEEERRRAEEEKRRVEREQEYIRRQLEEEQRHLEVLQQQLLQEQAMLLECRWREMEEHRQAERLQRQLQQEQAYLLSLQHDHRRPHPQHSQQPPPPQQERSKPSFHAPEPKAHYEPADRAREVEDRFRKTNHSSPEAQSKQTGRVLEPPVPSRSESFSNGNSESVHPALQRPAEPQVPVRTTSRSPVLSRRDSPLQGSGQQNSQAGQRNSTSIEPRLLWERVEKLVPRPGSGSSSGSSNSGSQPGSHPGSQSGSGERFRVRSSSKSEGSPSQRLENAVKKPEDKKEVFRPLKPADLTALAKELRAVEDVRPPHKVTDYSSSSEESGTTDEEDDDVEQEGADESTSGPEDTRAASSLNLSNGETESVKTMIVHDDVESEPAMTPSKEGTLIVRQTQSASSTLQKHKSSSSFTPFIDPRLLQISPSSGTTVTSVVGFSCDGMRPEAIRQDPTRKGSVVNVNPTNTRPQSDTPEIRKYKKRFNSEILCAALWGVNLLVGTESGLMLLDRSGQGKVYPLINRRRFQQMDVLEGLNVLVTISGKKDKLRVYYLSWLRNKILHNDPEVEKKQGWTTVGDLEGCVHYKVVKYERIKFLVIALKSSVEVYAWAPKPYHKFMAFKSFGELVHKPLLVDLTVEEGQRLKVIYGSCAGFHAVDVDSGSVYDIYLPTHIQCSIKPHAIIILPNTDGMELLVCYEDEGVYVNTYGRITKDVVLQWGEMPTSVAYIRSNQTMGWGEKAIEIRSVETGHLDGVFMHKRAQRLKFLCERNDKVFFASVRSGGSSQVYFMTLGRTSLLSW
Method in brief: as §1

Vascular endothelial growth factor receptor 2 (VEGFR-2/FLK1), sequence (P35968 20-1356): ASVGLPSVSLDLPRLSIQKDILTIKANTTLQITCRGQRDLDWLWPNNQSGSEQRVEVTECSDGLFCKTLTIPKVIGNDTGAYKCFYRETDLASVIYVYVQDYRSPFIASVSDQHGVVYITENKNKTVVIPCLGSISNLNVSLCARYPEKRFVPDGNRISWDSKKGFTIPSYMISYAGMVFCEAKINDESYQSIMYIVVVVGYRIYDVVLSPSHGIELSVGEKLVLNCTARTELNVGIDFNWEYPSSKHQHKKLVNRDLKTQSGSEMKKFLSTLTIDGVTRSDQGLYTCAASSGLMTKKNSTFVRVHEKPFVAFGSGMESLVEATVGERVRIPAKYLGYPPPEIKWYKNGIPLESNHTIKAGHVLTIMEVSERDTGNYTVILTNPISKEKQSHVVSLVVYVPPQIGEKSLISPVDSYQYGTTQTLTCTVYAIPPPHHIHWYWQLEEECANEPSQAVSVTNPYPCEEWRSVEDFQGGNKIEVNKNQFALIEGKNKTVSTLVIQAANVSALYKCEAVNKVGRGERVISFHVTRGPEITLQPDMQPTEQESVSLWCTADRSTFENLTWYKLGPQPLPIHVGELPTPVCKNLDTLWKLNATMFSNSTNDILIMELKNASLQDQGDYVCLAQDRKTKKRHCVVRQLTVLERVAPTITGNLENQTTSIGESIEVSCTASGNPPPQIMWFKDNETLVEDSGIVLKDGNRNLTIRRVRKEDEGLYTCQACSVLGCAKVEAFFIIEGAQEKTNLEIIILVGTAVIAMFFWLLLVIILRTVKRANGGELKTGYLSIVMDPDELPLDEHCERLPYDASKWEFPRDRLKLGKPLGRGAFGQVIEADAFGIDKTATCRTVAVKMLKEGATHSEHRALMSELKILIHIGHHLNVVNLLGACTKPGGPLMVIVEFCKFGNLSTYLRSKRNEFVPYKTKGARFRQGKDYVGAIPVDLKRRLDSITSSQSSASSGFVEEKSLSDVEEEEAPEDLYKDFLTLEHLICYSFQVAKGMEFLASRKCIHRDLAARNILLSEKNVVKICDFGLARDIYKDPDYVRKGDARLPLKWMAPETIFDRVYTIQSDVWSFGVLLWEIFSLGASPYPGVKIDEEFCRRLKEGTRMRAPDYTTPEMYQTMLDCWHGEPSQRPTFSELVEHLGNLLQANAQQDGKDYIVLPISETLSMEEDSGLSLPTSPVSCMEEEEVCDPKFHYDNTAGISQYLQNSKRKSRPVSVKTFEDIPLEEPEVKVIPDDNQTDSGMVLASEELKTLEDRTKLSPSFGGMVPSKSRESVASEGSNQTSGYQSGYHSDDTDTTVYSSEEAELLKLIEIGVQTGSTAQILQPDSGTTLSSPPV

Percent inhibition at 1000 nM oclacitinib (1st replicate) [1]: 41; 37%
Percent inhibition at 1000 nM oclacitinib (1st replicate) [2]: 32; 31%
Percent inhibition at 1000 nM oclacitinib (1st replicate) (p160ROCK protein kinase): 34; 32%
Percent inhibition at 1000 nM oclacitinib (1st replicate) [3]: 40; 40%
Percent inhibition at 1000 nM oclacitinib (1st replicate) [4]: 42; 34%
Structure (SMILES): CNS(=O)(=O)C[C@H]1CC[C@H](N(C)c2ncnc3[nH]ccc23)CC1 [oclacitinib]
